{
  "source": "ChEMBL document CHEMBL1142492",
  "about": "(J Med Chem, 2008)",
  "key": {"[1]": {"molecular_target": "Muscarinic acetylcholine receptor M3 (Homo sapiens) (UniProt P20309)", "experiment": "Inhibition of human muscarinic M3 receptor at 3 uM"}, "[2]": {"molecular_target": "Non-receptor tyrosine-protein kinase TNK1 (Homo sapiens) (UniProt Q13470)", "sequence (Q13470 whole entry)": "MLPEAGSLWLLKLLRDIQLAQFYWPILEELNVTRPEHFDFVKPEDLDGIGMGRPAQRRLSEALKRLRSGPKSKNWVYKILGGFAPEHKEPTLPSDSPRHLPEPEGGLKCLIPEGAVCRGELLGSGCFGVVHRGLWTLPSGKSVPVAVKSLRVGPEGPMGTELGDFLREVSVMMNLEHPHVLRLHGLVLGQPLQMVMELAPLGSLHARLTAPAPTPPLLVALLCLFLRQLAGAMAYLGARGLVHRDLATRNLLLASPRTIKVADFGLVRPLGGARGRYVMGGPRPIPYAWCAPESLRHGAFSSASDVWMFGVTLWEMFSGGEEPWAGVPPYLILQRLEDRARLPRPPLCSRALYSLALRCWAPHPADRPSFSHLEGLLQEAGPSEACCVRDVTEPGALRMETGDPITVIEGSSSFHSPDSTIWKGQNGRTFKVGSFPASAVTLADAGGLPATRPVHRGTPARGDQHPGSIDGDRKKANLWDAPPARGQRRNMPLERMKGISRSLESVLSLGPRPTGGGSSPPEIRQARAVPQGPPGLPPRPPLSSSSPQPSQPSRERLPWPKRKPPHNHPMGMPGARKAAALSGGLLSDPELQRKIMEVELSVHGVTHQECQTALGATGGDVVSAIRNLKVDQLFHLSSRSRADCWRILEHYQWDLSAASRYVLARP", "experiment": "Inhibition of TNK1 at 3 uM"}, "[3]": {"molecular_target": "Tyrosine-protein kinase CSK (Homo sapiens) (UniProt P41240)", "sequence (P41240 2-450 limits assumed)": "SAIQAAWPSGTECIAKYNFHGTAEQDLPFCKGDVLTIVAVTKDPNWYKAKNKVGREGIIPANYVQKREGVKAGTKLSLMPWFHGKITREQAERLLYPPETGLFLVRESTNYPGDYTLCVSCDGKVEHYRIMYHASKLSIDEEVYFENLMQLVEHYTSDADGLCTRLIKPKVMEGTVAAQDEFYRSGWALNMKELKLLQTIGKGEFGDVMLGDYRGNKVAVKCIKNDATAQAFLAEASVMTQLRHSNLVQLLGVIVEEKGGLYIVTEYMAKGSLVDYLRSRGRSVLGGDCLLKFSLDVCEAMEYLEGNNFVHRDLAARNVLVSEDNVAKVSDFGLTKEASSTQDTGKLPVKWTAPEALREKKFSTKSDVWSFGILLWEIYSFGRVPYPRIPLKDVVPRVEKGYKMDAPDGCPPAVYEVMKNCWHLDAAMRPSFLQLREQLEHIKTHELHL", "experiment": "Inhibition of CSK at 3 uM"}, "[4]": {"molecular_target": "Acetylcholine receptor subunit alpha (Homo sapiens) (UniProt P02708)", "experiment": "Displacement of bungarotoxin from human nAChR alpha1 receptor at 3 uM", "summary_of_the_method": "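Counter-screen of human nicotinic α1 receptor binding, assayed by bungarotoxin displacement.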"}, "[5]": {"molecular_target": "Serine/threonine-protein kinase Nek7 (Homo sapiens) (UniProt Q8TDX7)", "experiment": "Inhibition of NEK7 at 3 uM"}, "[6]": {"molecular_target": "Mitogen-activated protein kinase 8 (Homo sapiens) (UniProt P45983)", "experiment": "Inhibition of JNK1 at 3 uM"}, "[7]": {"system": "Epidermal growth factor receptor (Homo sapiens), P00533 [G719S]", "experiment": "Inhibition of EGFR G719S mutant at 3 uM", "assay_type": "protein assay"}, "[8]": {"molecular_target": "Citron Rho-interacting kinase (Homo sapiens) (UniProt O14578)", "experiment": "Inhibition of CIT at 3 uM"}, "[9]": {"molecular_target": "Platelet-activating factor receptor (Homo sapiens) (UniProt P25105)", "experiment": "Inhibition of human PAF at 3 uM"}, "[10]": {"molecular_target": "D(1A) dopamine receptor (Homo sapiens) (UniProt P21728)", "experiment": "Inhibition of human dopamine D1 receptor at 3 uM"}, "[11]": {"system": "Epidermal growth factor receptor (Homo sapiens), P00533 [G719C]", "experiment": "Inhibition of EGFR G719C mutant at 3 uM", "assay_type": "protein assay"}, "[12]": {"molecular_target": "Type-1 angiotensin II receptor (Homo sapiens) (UniProt P30556)", "experiment": "Inhibition of human AT1 receptor at 3 uM", "summary_of_the_method": "(§1)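 Counter-screen binding/enzyme panel at single 3 μM, n=2; results as percent inhibition. Species per target as listed (rat NMDA, GABAA sites; human receptors, transporters; rabbit ACE).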"}, "[13]": {"molecular_target": "Glycogen synthase kinase-3 beta (Homo sapiens) (UniProt P49841)", "experiment": "Inhibition of GSK3B at 3 uM"}, "[14]": {"molecular_target": "Inhibitor of nuclear factor kappa-B kinase subunit alpha (Homo sapiens) (UniProt O15111)", "experiment": "Inhibition of IKK-alpha at 3 uM"}, "[15]": {"molecular_target": "5-hydroxytryptamine receptor 1A (Homo sapiens) (UniProt P08908)", "sequence (P08908 whole entry)": "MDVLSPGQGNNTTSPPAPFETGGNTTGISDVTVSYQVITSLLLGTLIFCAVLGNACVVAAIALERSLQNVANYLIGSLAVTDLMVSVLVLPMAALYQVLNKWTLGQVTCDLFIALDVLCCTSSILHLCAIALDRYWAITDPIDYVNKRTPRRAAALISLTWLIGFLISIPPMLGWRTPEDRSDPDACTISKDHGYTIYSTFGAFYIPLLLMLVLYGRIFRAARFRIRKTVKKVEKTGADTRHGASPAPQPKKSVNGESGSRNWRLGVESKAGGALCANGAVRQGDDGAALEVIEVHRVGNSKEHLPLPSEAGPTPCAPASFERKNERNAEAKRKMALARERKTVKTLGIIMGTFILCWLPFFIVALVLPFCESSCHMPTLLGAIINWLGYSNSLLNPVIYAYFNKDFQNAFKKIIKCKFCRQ", "experiment": "Inhibition of human 5HT1A receptor at 3 uM", "summary_of_the_method": "as §1"}, "[16]": {"molecular_target": "Serine/threonine-protein kinase Nek6 (Homo sapiens) (UniProt Q9HC98)", "experiment": "Inhibition of NEK6 at 3 uM"}, "[17]": {"molecular_target": "Hepatocyte growth factor receptor (Homo sapiens) (UniProt P08581)", "experiment": "Inhibition of MET at 3 uM"}, "[18]": {"molecular_target": "Dual specificity mitogen-activated protein kinase kinase 4 (Homo sapiens) (UniProt P45985)", "experiment": "Inhibition of MEK4 at 3 uM"}, "[19]": {"molecular_target": "Serine/threonine-protein kinase TAO3 (Homo sapiens) (UniProt Q9H2K8)", "experiment": "Inhibition of TAOK3 at 3 uM"}, "[20]": {"molecular_target": "Tyrosine-protein kinase ABL1 (Homo sapiens) (UniProt P00519)", "sequence (P00519 whole entry)": "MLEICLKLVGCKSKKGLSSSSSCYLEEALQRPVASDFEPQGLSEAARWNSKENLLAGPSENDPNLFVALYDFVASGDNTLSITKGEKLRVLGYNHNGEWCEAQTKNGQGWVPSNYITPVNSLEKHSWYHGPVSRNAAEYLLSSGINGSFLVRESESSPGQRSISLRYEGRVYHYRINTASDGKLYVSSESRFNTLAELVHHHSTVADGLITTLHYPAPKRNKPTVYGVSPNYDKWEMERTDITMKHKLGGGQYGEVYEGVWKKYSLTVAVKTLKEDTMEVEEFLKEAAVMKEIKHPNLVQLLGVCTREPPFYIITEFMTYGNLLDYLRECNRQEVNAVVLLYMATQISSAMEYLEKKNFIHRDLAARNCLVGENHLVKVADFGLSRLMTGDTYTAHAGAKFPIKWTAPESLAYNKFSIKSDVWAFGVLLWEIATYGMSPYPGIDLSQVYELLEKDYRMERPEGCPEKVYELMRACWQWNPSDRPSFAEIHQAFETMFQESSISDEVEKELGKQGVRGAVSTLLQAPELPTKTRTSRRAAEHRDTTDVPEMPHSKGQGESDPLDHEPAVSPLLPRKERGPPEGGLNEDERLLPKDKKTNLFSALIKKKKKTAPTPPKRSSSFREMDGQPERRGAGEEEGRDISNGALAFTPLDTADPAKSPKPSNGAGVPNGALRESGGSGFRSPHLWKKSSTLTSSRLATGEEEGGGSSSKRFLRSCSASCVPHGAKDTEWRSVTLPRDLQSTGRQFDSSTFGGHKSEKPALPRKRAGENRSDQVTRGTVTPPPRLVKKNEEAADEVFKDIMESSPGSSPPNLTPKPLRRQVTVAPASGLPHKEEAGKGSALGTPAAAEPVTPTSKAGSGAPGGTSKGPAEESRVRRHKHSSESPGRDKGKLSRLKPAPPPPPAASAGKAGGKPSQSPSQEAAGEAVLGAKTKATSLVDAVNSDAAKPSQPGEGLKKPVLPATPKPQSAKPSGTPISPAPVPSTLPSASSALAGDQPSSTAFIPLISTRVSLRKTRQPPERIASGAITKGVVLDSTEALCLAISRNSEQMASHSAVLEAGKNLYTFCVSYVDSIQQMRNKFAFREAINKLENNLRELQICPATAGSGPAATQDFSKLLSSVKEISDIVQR", "experiment": "Inhibition of ABL1 at 3 uM"}, "[21]": {"molecular_target": "Receptor-interacting serine/threonine-protein kinase 1 (Homo sapiens) (UniProt Q13546)", "experiment": "Inhibition of RIPK1 at 3 uM"}, "[22]": {"molecular_target": "MAP kinase-activated protein kinase 2 (Homo sapiens) (UniProt P49137)", "sequence (P49137 whole entry, looked up)": "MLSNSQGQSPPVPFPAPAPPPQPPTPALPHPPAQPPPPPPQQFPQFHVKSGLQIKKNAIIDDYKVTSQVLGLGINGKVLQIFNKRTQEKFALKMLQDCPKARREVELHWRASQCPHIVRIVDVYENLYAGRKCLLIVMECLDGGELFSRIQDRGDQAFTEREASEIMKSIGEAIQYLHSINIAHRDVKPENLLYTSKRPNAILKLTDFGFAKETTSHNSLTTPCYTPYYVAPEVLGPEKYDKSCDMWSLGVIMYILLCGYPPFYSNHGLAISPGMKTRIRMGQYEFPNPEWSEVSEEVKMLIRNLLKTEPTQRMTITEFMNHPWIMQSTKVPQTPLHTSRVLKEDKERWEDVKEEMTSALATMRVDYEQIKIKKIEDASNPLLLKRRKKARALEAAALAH", "experiment": "Inhibition of MAPKAPK2 at 3 uM"}, "[23]": {"molecular_target": "Cyclin-dependent kinase 3 (Homo sapiens) (UniProt Q00526)", "experiment": "Inhibition of CDK3 at 3 uM"}, "[24]": {"molecular_target": "Cyclin-dependent kinase 15 (Homo sapiens) (UniProt Q96Q40)", "experiment": "Inhibition of PFTAIRE2 at 3 uM"}, "[25]": {"molecular_target": "Serine/threonine-protein kinase pim-2 (Homo sapiens) (UniProt Q9P1W9)", "experiment": "Inhibition of PIM2 at 3 uM"}, "[26]": {"molecular_target": "Calcium/calmodulin-dependent protein kinase kinase 2 (Homo sapiens) (UniProt Q96RR4)", "experiment": "Inhibition of CAMKK2 at 3 uM"}, "[27]": {"molecular_target": "Death-associated protein kinase 3 (Homo sapiens) (UniProt O43293)", "experiment": "Inhibition of DAPK3 at 3 uM"}, "[28]": {"molecular_target": "Wee1-like protein kinase (Homo sapiens) (UniProt P30291)", "experiment": "Inhibition of WEE1 at 3 uM"}, "[29]": {"system": "Proto-oncogene tyrosine-protein kinase receptor Ret (Homo sapiens), P07949 [M918T]", "experiment": "Inhibition of RET M918T mutant at 3 uM"}, "[30]": {"molecular_target": "cAMP-dependent protein kinase catalytic subunit PRKX (Homo sapiens) (UniProt P51817)", "experiment": "Inhibition of PRKX at 3 uM"}, "[31]": {"molecular_target": "Cyclin-dependent kinase 9 (Homo sapiens) (UniProt P50750)", "experiment": "Inhibition of CDK9 at 3 uM"}, "[32]": {"molecular_target": "Calcium/calmodulin-dependent protein kinase kinase 1 (Homo sapiens) (UniProt Q8N5S9)", "experiment": "Inhibition of CAMKK1 at 3 uM"}, "[33]": {"molecular_target": "Misshapen-like kinase 1 (Homo sapiens) (UniProt Q8N4C8)", "experiment": "Inhibition of MINK at 3 uM"}, "[34]": {"molecular_target": "Receptor tyrosine-protein kinase erbB-4 (Homo sapiens) (UniProt Q15303)", "experiment": "Inhibition of ERBB4 at 3 uM", "summary_of_the_method": "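Single-concentration kinase panel scoring: each value is the percentage of enzyme activity remaining relative to a DMSO-only control. An activity statistically indistinct from DMSO control was scored \"no hit\".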"}, "[35]": {"species": "Rattus norvegicus", "settings": "3 uM"}, "[36]": {"molecular_target": "TGF-beta receptor type-2 (Homo sapiens) (UniProt P37173)", "sequence (P37173 whole entry)": "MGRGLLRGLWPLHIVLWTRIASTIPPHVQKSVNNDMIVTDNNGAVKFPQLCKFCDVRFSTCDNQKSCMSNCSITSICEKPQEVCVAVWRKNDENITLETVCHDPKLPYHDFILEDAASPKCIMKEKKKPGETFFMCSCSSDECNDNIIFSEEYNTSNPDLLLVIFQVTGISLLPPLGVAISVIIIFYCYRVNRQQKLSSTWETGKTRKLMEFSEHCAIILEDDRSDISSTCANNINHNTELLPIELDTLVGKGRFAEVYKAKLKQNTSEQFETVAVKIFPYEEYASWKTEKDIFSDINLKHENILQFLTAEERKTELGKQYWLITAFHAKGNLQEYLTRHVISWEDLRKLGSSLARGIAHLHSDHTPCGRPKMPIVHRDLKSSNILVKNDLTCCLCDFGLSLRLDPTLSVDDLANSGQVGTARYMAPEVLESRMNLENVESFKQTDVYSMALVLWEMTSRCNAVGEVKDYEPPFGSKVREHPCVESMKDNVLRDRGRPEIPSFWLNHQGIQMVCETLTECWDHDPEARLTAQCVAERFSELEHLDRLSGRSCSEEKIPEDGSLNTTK", "experiment": "Inhibition of TGFBR2 at 3 uM"}, "[37]": {"molecular_target": "Muscle, skeletal receptor tyrosine-protein kinase (Homo sapiens) (UniProt O15146)", "experiment": "Inhibition of MUSK at 3 uM"}, "[38]": {"molecular_target": "Casein kinase I isoform alpha-like (Homo sapiens) (UniProt Q8N752)", "sequence (Q8N752 whole entry, canonical isoform)": "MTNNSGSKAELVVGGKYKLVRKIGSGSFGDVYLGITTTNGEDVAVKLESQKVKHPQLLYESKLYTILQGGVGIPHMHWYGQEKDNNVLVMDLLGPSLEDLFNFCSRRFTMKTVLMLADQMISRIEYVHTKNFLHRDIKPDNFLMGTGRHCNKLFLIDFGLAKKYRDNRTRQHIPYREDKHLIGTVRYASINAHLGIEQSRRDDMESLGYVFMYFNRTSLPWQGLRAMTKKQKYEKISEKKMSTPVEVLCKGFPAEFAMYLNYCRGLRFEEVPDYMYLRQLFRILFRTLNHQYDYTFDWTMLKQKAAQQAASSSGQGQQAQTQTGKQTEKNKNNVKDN", "experiment": "Inhibition of CSNK1A1L at 3 uM"}, "[39]": {"molecular_target": "Tyrosine-protein kinase Blk (Homo sapiens) (UniProt P51451)", "experiment": "Inhibition of BLK at 3 uM"}, "[40]": {"molecular_target": "Serine/threonine-protein kinase ULK3 (Homo sapiens) (UniProt Q6PHR2)", "sequence (Q6PHR2 whole entry)": "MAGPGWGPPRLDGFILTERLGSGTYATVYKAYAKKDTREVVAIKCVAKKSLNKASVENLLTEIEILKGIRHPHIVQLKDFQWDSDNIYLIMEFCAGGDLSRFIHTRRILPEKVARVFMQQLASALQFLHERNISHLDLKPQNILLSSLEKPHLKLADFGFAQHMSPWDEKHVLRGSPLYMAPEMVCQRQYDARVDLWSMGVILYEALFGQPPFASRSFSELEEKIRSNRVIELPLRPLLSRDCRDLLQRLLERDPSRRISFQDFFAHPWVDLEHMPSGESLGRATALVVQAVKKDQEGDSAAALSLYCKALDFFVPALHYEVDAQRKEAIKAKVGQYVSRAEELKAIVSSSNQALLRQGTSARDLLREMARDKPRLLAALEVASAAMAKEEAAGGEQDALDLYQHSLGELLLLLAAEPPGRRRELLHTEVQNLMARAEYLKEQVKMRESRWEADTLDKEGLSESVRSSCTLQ", "experiment": "Inhibition of ULK3 at 3 uM"}, "[41]": {"molecular_target": "Serine/threonine-protein kinase 38-like (Homo sapiens) (UniProt Q9Y2H1)", "sequence (Q9Y2H1 2-464 limits assumed)": "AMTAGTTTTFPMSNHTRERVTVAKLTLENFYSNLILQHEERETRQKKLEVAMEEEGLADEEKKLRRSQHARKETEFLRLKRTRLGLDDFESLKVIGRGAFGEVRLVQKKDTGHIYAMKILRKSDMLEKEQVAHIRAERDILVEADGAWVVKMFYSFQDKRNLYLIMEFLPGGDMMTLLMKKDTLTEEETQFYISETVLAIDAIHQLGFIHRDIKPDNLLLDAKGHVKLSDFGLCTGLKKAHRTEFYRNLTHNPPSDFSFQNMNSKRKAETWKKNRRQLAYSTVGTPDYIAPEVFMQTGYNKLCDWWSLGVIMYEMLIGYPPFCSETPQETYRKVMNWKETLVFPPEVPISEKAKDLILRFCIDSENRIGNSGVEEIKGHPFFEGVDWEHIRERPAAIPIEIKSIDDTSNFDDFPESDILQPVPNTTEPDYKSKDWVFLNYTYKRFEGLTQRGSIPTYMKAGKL", "experiment": "Inhibition of NDR2 at 3 uM"}, "[42]": {"molecular_target": "Vascular endothelial growth factor receptor 2 (Homo sapiens) (UniProt P35968)", "experiment": "Inhibition of VEGFR2 at 3 uM"}},
  "data": [
    {"smiles": "CN(C)CCOc1cc(-c2cn[nH]c2)ccc1NC(=O)C1COc2ccccc2O1", "note": "(configuration not stated) [SR-3677]", "values": [
      {"measurement": "inhibition", "setting": "[1]", "value": 3, "unit": "%"},
      {"measurement": "inhibition", "setting": "[2]", "value": "< 10", "unit": "%"},
      {"measurement": "inhibition", "setting": "[3]", "value": "< 10", "unit": "%"},
      {"measurement": "inhibition", "setting": "[4]", "value": 7, "unit": "%"},
      {"measurement": "inhibition", "setting": "[5]", "value": "< 10", "unit": "%"},
      {"measurement": "inhibition", "setting": "[6]", "value": "< 10", "unit": "%"},
      {"measurement": "inhibition", "setting": "[7]", "value": "< 10", "unit": "%"},
      {"measurement": "inhibition", "setting": "[8]", "value": "< 10", "unit": "%"},
      {"measurement": "inhibition", "setting": "[9]", "value": -4, "unit": "%"},
      {"measurement": "inhibition", "setting": "[10]", "value": 17, "unit": "%"},
      {"measurement": "inhibition", "setting": "[11]", "value": "< 10", "unit": "%"},
      {"measurement": "inhibition", "setting": "[12]", "value": -1, "unit": "%"},
      {"measurement": "inhibition", "setting": "[13]", "value": "< 10", "unit": "%"},
      {"measurement": "inhibition", "setting": "[14]", "value": "< 10", "unit": "%"},
      {"measurement": "inhibition", "setting": "[15]", "value": 6, "unit": "%"},
      {"measurement": "inhibition", "setting": "[16]", "value": "< 10", "unit": "%"},
      {"measurement": "inhibition", "setting": "[17]", "value": "< 10", "unit": "%"},
      {"measurement": "inhibition", "setting": "[18]", "value": "< 10", "unit": "%"},
      {"measurement": "inhibition", "setting": "[19]", "value": "< 10", "unit": "%"},
      {"measurement": "inhibition", "setting": "[20]", "value": "< 10", "unit": "%"},
      {"measurement": "inhibition", "setting": "[21]", "value": "< 10", "unit": "%"},
      {"measurement": "inhibition", "setting": "[22]", "value": "< 10", "unit": "%"},
      {"measurement": "inhibition", "setting": "[23]", "value": "< 10", "unit": "%"},
      {"measurement": "inhibition", "setting": "[24]", "value": "< 10", "unit": "%"},
      {"measurement": "inhibition", "setting": "[25]", "value": "< 10", "unit": "%"},
      {"measurement": "inhibition", "setting": "[26]", "value": "< 10", "unit": "%"},
      {"measurement": "inhibition", "setting": "[27]", "value": "< 10", "unit": "%"},
      {"measurement": "inhibition", "setting": "[28]", "value": "< 10", "unit": "%"},
      {"measurement": "inhibition", "setting": "[29]", "value": "< 10", "unit": "%"},
      {"measurement": "inhibition", "setting": "[30]", "value": "< 10", "unit": "%"},
      {"measurement": "inhibition", "setting": "[31]", "value": "< 10", "unit": "%"},
      {"measurement": "inhibition", "setting": "[32]", "value": "< 10", "unit": "%"},
      {"measurement": "inhibition", "setting": "[33]", "value": "< 10", "unit": "%"},
      {"measurement": "inhibition", "setting": "[34]", "value": "< 10", "unit": "%"},
      {"measurement": "inhibition", "setting": "[35]", "value": 0, "unit": "%"},
      {"measurement": "inhibition", "setting": "[36]", "value": "< 10", "unit": "%"},
      {"measurement": "inhibition", "setting": "[37]", "value": "< 10", "unit": "%"},
      {"measurement": "inhibition", "setting": "[38]", "value": "< 10", "unit": "%"},
      {"measurement": "inhibition", "setting": "[39]", "value": "< 10", "unit": "%"},
      {"measurement": "inhibition", "setting": "[40]", "value": "< 10", "unit": "%"},
      {"measurement": "inhibition", "setting": "[41]", "value": "< 10", "unit": "%"},
      {"measurement": "inhibition", "setting": "[42]", "value": "< 10", "unit": "%"}
    ]}
  ]
}
